Measurements reported in ChEMBL document CHEMBL4665863 (Bioorg Med Chem, 2020).
≈ marks a conversion by molar mass, not a printed value. Calls of active or inactive are those of the source. No cut-off for these calls is given here.

Experiments:
[1] = system: Pseudomonas aeruginosa; assay: Antibacterial activity against Pseudomonas aeruginosa ATCC27853 incubated for 24 hrs by CLSI-based broth microdilution method; format: functional
[2] = system: Escherichia coli; assay: Antibacterial activity against Escherichia coli ATCC25922 incubated for 24 hrs by CLSI-based broth microdilution method; format: functional; conditions: ATCC 25922
[3] = system: Staphylococcus aureus; assay: Antibacterial activity against Staphylococcus aureus clinical isolate incubated for 24 hrs by CLSI-based broth microdilution method; format: functional
[4] = system: Staphylococcus aureus; assay: Antibacterial activity against penicillin-resistant Staphylococcus aureus incubated for 24 hrs by CLSI-based broth microdilution method; format: functional
[5] = system: Bacillus pumilus; assay: Antibacterial activity against Bacillus pumilus CMCC63202 incubated for 24 hrs by CLSI-based broth microdilution method; format: functional
[6] = system: Staphylococcus aureus; assay: Antibacterial activity against Staphylococcus aureus ATCC25923 incubated for 24 hrs by CLSI-based broth microdilution method; format: functional
[7] = system: Staphylococcus aureus; assay: Antibacterial activity against methicillin-resistant Staphylococcus aureus ATCC43300 incubated for 24 hrs by CLSI-based broth microdilution method; format: functional
[8] = system: Bacillus subtilis; assay: Antibacterial activity against Bacillus subtilis ATCC9372 incubated for 24 hrs by CLSI-based broth microdilution method; format: functional
[9] = system: Staphylococcus aureus; assay: In-vivo antibacterial activity against Staphylococcus aureus infected in KM mouse model assessed as reduction in bacterial load in blood at 10 mg/kg, iv administered thrice daily and measured after 48 hrs; format: functional, organism-based
Procedure, shortened: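 Groups of four KM mice (average 20 g) were infected i.v. with 8.5 × 10⁸ CFU of a clinical S. aureus isolate resistant to CIP and ERY, in 0.15 mL saline. Treatment was 10 mg/kg i.v. three times daily. Vehicle was 2% DMAC, 30% PEG400/PG (1:1) and 5% HPβCD in water; vehicle and LIN arms were included. At 48 h, retro-orbital blood (0.1 mL) was plated on TSA for CFU counts.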

[10] = system: Bacillus subtilis; assay: Inhibition of ftsZ in Bacillus subtilis assessed as increase in enzyme polymerization kinetics at 10 ug/ml measured for 30 mins by microtiter plate-based light scattering assay; conditions: dose 10.0 µg/ml
[11] = system: Staphylococcus aureus; assay: Bactericidal activity against Staphylococcus aureus clinical isolate assessed as reduction in number of colony forming units incubated for 24 hrs followed by re-plating and reincubation on tryptic soy agar plate for 24 hrs; format: functional
[12] = system: Staphylococcus aureus; assay: Bactericidal activity against penicillin-resistant Staphylococcus aureus assessed as reduction in number of colony forming units incubated for 24 hrs followed by re-plating and reincubation on tryptic soy agar plate for 24 hrs; format: functional
[13] = system: Staphylococcus aureus; assay: Bactericidal activity against methicillin-resistant Staphylococcus aureus ATCC43300 assessed as reduction in number of colony forming units incubated for 24 hrs followed by re-plating and reincubation on tryptic soy agar plate for 24 hrs; format: functional
[14] = system: Staphylococcus aureus; assay: Bactericidal activity against Staphylococcus aureus ATCC25923 assessed as reduction in number of colony forming units incubated for 24 hrs followed by re-plating and reincubation on tryptic soy agar plate for 24 hrs; format: functional
[15] = system: Bacillus subtilis; assay: Inhibition of ftsZ in Bacillus subtilis assessed as increase in enzyme polymerization kinetics at 5 ug/ml measured for 30 mins by microtiter plate-based light scattering assay; conditions: dose 5.0 µg/ml
Procedure, shortened: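 Purified recombinant B. subtilis FtsZ was used. Polymerization was followed as light scattering in microtiter plates, read as time-dependent absorbance at 340 nm at several compound concentrations. Vehicle, CIP and LIN served as controls.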

Row | Structure (SMILES) | MIC [1] | MIC [2] | MIC [3] | MIC [4] | MIC [5] | MIC [6] | MIC [7] | MIC [8] | Activity [9] | inhibition [10] | MBC [11] | MBC [12] | MBC [13] | MBC [14] | FtsZ polymerization increase (active/inactive call) [15]
1 | NC(=O)c1c(F)ccc(OCc2nc3cc(Cl)cnc3s2)c1F | > 64 µg/mL | > 64 µg/mL | 1 µg/mL (≈ 2.81 µM) | 1 µg/mL (≈ 2.81 µM) | 0.5 µg/mL (≈ 1.41 µM) | 1 µg/mL (≈ 2.81 µM) | 1 µg/mL (≈ 2.81 µM) | 0.5 µg/mL (≈ 1.41 µM) | – | – | – | – | – | – | –
2 | CCCOc1ccc(C2CC(COc3ccc(F)c(C(N)=O)c3F)=NO2)cc1 (centres undefined) | > 64 µg/mL | > 64 µg/mL | – | > 64 µg/mL | 32 µg/mL (≈ 82 µM) | > 64 µg/mL | 64 µg/mL (≈ 164 µM) | 8 µg/mL (≈ 20.5 µM) | – | – | – | – | – | – | –
3 | Cc1ccc(C2=NOC(COc3ccc(F)c(C(N)=O)c3F)C2)cc1 (centres undefined) | > 64 µg/mL | > 64 µg/mL | – | > 64 µg/mL | 16 µg/mL (≈ 46.2 µM) | 32 µg/mL (≈ 92.4 µM) | 32 µg/mL (≈ 92.4 µM) | 16 µg/mL (≈ 46.2 µM) | – | – | – | – | – | – | –
4 | CC[C@H]1OC(=O)[C@H](C)[C@@H](O[C@H]2C[C@@](C)(OC)[C@@H](O)[C@H](C)O2)[C@H](C)[C@@H](O[C@@H]2O[C@H](C)C[C@H](N(C)C)[C@H]2O)[C@](C)(O)C[C@@H](C)C(=O)[C@H](C)[C@@H](O)[C@]1(C)O [ERYTHROMYCIN] | 32 µg/mL (≈ 43.6 µM) | 16 µg/mL (≈ 21.8 µM) | > 64 µg/mL | – | ≤ 0.125 µg/mL | ≤ 0.125 µg/mL | > 64 µg/mL | ≤ 0.125 µg/mL | – | – | – | – | – | – | –
5 | CCc1ccc(C2CC(COc3ccc(F)c(C(N)=O)c3F)=NO2)cc1 (centres undefined) | > 64 µg/mL | > 64 µg/mL | – | > 64 µg/mL | 16 µg/mL (≈ 44.4 µM) | 64 µg/mL (≈ 178 µM) | 64 µg/mL (≈ 178 µM) | 4 µg/mL (≈ 11.1 µM) | – | – | – | – | – | – | –
6 | CC(C)c1ccc(C2=NOC(COc3ccc(F)c(C(N)=O)c3F)C2)cc1 (centres undefined) | > 64 µg/mL | > 64 µg/mL | – | 16 µg/mL (≈ 42.7 µM) | ≤ 0.125 µg/mL | 4 µg/mL (≈ 10.7 µM) | 4 µg/mL (≈ 10.7 µM) | ≤ 0.125 µg/mL | – | – | – | – | – | – | –
7 | CC(C)(C)c1ccc(C2CC(COc3ccc(F)c(C(N)=O)c3F)=NO2)cc1 (centres undefined) | > 64 µg/mL | > 64 µg/mL | – | 32 µg/mL (≈ 82.4 µM) | 4 µg/mL (≈ 10.3 µM) | 64 µg/mL (≈ 165 µM) | 32 µg/mL (≈ 82.4 µM) | 2 µg/mL (≈ 5.15 µM) | – | – | – | – | – | – | –
8 | CC(=O)NC[C@H]1CN(c2ccc(N3CCOCC3)c(F)c2)C(=O)O1 [LINEZOLID] | > 64 µg/mL | > 64 µg/mL | 1 µg/mL (≈ 2.96 µM) | 1 µg/mL (≈ 2.96 µM) | 1 µg/mL (≈ 2.96 µM) | – | – | 0.5 µg/mL (≈ 1.48 µM) | Active | inactive | 64 µg/mL (≈ 190 µM) | > 64 µg/mL | > 64 µg/mL | > 64 µg/mL | –
9 | CCCCc1ccc(C2=NO[C@H](COc3ccc(F)c(C(N)=O)c3F)C2)cc1 | > 64 µg/mL | > 64 µg/mL | ≤ 0.125 µg/mL | 0.25 µg/mL (≈ 0.644 µM) | ≤ 0.125 µg/mL | 0.25 µg/mL (≈ 0.644 µM) | ≤ 0.125 µg/mL | ≤ 0.125 µg/mL | – | – | – | – | – | – | Active
10 | CCCCc1ccc(-c2cc(COc3ccc(F)c(C(N)=O)c3F)on2)cc1 | – | – | – | – | – | – | – | – | – | – | – | – | – | – | Active
11 | CCOc1ccc(C2=NOC(COc3ccc(F)c(C(N)=O)c3F)C2)cc1 (centres undefined) | > 64 µg/mL | > 64 µg/mL | – | > 64 µg/mL | 16 µg/mL (≈ 42.5 µM) | 64 µg/mL (≈ 170 µM) | 64 µg/mL (≈ 170 µM) | 4 µg/mL (≈ 10.6 µM) | – | – | – | – | – | – | –
